This is an account of results in ChEMBL document CHEMBL2346644, “Anti-HBV active constituents from Piper longum” (Bioorg Med Chem Lett, 2013).

Data set [1] concerns Hepatitis B virus. Kind of data set: Antiviral activity against Hepatitis B virus-infected human HepG2(2.2.15) cells assessed as inhibition of HBsAg secretion. The format is functional, organism-based. The method, boiled down: (§1)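 Secretion of HBsAg and HBeAg by the HBV-producing Hep G2.2.15 line was measured after compound treatment. IC50 is the concentration giving 50% inhibition of antigen secretion. Lamivudine (3TC) served as the positive control. Values are the mean of two independent experiments.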

Data set [2] is described as follows: Cytotoxicity against human HepG2(2.2.15) cells. The class given is cell-based. Summed up: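 The CC50, the concentration causing 50% cytotoxicity, was determined in Hep G2.2.15 cells. Values are the mean of two independent experiments.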
Data set [3] concerns Hepatitis B virus. Kind of data set: Antiviral activity against Hepatitis B virus-infected human HepG2(2.2.15) cells assessed as inhibition of HBeAg secretion. The class given is functional, organism-based. The method, boiled down:
as §1

Data set [4] in a line: Selectivity index, ratio of CC50 for human HepG2(2.2.15) cells to IC50 for Hepatitis B virus-infected human HepG2(2.2.15) cells assessed as inhibition of HBsAg secretion. The format is functional. The method, boiled down: (§2)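 SI was calculated as CC50/IC50 from Hep G2.2.15 cytotoxicity and from inhibition of HBeAg or HBsAg secretion. The underlying values are means of two independent experiments.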

Data set [5] in a line: Selectivity index, ratio of CC50 for human HepG2(2.2.15) cells to IC50 for Hepatitis B virus-infected human HepG2(2.2.15) cells assessed as inhibition of HBeAg secretion. The format is functional. The method, boiled down:
as §2

As to `COc1cc(CC/C=C/C(=O)N2CCCCC2)ccc1O`, the results for the half-maximal inhibitory concentration (IC50) in the data set with Hepatitis B virus [1] and with Hepatitis B virus [3] were 2700 µM and > 2700 µM, respectively. Moreover, the CC50 (in general, the concentration at which the toxic effect on the cells reaches its halfway point) in data set [2] was > 2700 µM.
As to `CCCCCCCCCCCCCCC/C=C/C=C/C(=O)NCC(C)C`, the results for the IC50 in the data set with Hepatitis B virus [1] and in the data set with Hepatitis B virus [3] were 580 µM and 1070 µM, respectively. In addition, the “Ratio CC50/IC50” value is reported as 2.7 in data set [4] and 1.5 in data set [5]. The compound further returned a cytotoxic concentration (CC50) in data set [2] of 1580 µM.
In the case of `O=C1NCC[C@H](O)[C@H]1O`, the concentration for half-maximal inhibition (IC50) in the data set with Hepatitis B virus [1] and in the data set with Hepatitis B virus [3] was > 1220 µM each time. Moreover, in data set [2], the cytotoxic concentration (CC50) was > 1220 µM.
Regarding `O=C(/C=C/CCCC[C@H](O)[C@H](O)c1ccc2c(c1)OCO2)N1CCCCC1` (relative stereo), the IC50 (usually the concentration at which inhibition is half-maximal) is 130 µM in the data set with Hepatitis B virus [1] and 160 µM in the data set on Hepatitis B virus [3]. The “Ratio CC50/IC50” value turned out to be 2.5 in data set [4] and 2 in data set [5]. Besides, it took 320 µM to reach half-maximal cytotoxicity in data set [2] (CC50).
Take `O=C(/C=C/CCCC[C@@H](O)[C@H](O)c1ccc2c(c1)OCO2)N1CCCCC1` (relative stereo): the half-maximal inhibitory concentration (IC50) in the data set on Hepatitis B virus [1] and in the data set on Hepatitis B virus [3] was 110 µM in each case. For the same compound, the “Ratio CC50/IC50” value in data set [4] and in data set [5] was 1.9 each time. The compound further registered a CC50 in data set [2] of 210 µM.
Consider `O=C1C=CCCN1` [5,6-DIHYDRO-2(1H)-PYRIDINONE], for which the IC50 in the data set on Hepatitis B virus [1] and with Hepatitis B virus [3] was > 14000 µM in each case. For the same compound, it took 9900 µM to reach half-maximal cytotoxicity in data set [2] (CC50).
For `CC(C)CNC(=O)/C=C/C=C/CCCCCC/C=C/c1ccc2c(c1)OCO2` [GUINEENSINE], the IC50 in the data set on Hepatitis B virus [1] and with Hepatitis B virus [3] was < 50 µM in each case. For the same compound, the “Ratio CC50/IC50” value in data set [4] and in data set [5] was >3 in each case. In addition, the CC50 in data set [2] turned out to be 150 µM.
With `Nc1ccn([C@@H]2CS[C@H](CO)O2)c(=O)n1` [LAMIVUDINE], the concentration for half-maximal inhibition (IC50) in the data set on Hepatitis B virus [1] turned out to be 28800 µM; in the data set with Hepatitis B virus [3], 30400 µM. Also, the “Ratio CC50/IC50” value in data set [4] is 1.1; in data set [5], 1.
`CC(CC(=O)O)(CC(=O)O)OC[C@H]1O[C@@H](OC/C=C/c2ccccc2)[C@H](O)[C@@H](O)[C@@H]1O` [LONGUMOSIDE B]: the IC50 with Hepatitis B virus [1] and in the data set on Hepatitis B virus [3] was > 3750 µM each time. Moreover, in data set [2], the CC50 was > 3750 µM.
Turning to `O=C(/C=C/C=C/c1ccc2c(c1)OCO2)N1CCCCC1` [PIPERINE], the half-inhibitory concentration (IC50) was 150 µM with Hepatitis B virus [1] and 140 µM in the data set on Hepatitis B virus [3]. Further, the “Ratio CC50/IC50” value in data set [4] amounted to 15.7; in data set [5], 16.8. The compound further had a CC50 in data set [2] of 2350 µM.
On to `CC(C)CNC(=O)/C=C/C=C/c1ccc2c(c1)OCO2` [PIPERLONGUMININE], for which the IC50 in the data set on Hepatitis B virus [1] and in the data set with Hepatitis B virus [3] was > 4510 µM in each case. Also, the half-maximal cytotoxic concentration (CC50) in data set [2] came to 320 µM.
